According to ChEMBL document CHEMBL3779860, “A Designed Tryptophan- and Lysine/Arginine-Rich Antimicrobial Peptide with Therapeutic Potential for Clinical Antibiotic-Resistant Candida albicans Vaginitis” (J Med Chem, 2016):
Active and inactive are the calls of the source. The calls are words filed in the database; no cut-off is given here.

Columns and labels:
Candida albicans [1] = assay: Antimicrobial activity against antibiotic resistant Candida albicans clinical isolate 08030809 compound treated in PBS solution measured after 36 hrs by disc diffusion method; type: functional; conditions: isolate 08030809, 36 h
How it was run: (§1)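 Salt-tolerance test: peptide at 2 mg/mL was prepared in sterile ddH2O, in 150 mM NaCl, or in PBS (150 mM NaCl, 2.7 mM KCl, 1.5 mM KH2PO4, 8 mM K2HPO4, pH 7.2). Anti-C. albicans activity was then assessed by inhibition zone on Sabouraud medium with 0.7% agar.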

Candida albicans [2] = assay: Antimicrobial activity against antibiotic resistant Candida albicans clinical isolate 08032710 compound treated in PBS solution measured after 36 hrs by disc diffusion method; type: functional; conditions: isolate 08032710, 36 h; how it was run: as §1
Candida albicans [3] = assay: Antimicrobial activity against antibiotic resistant Candida albicans clinical isolate 08032821 compound treated in PBS solution measured after 36 hrs by disc diffusion method; type: functional; conditions: isolate 08032821, 36 h; how it was run: as §1
Candida albicans [4] = assay: Antimicrobial activity against antibiotic resistant Candida albicans clinical isolate 08030809 compound treated in NaCl solution measured after 36 hrs by disc diffusion method; type: functional; conditions: isolate 08030809, 36 h; how it was run: as §1
Candida albicans [5] = assay: Antimicrobial activity against antibiotic resistant Candida albicans clinical isolate 08032815 compound treated in double distilled water measured after 36 hrs by disc diffusion method; type: functional; conditions: isolate 08032815, 36 h; how it was run: as §1
[6] = Ratio of HC50 for human RBC to MIC for Candida albicans ATCC 2002
Candida albicans [7] = assay: Antimicrobial activity against antibiotic resistant Candida albicans clinical isolate 08022821 after 16 hrs by broth dilution method; type: functional; conditions: isolate 08022821, 16 h
How it was run: (§2)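 Broth microdilution in Sabouraud liquid medium. Samples are stocks in 0.9% NaCl, 10 µL added to 90 µL broth plus 100 µL of 2 × 10^5 CFU/mL yeast suspension. Incubated 16 h at 28°C, growth read by A600. MIC is the lowest concentration completely inhibiting growth; mean of three independent experiments.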

Candida albicans [8] = assay: Antimicrobial activity against antibiotic resistant Candida albicans clinical isolate 08030809 assessed as clone count at MIC after 1 hr by colony counting assay (reference value: 228 +/- 23 CFU); type: functional
Candida albicans [9] = assay: Antimicrobial activity against Candida albicans ATCC 2002 assessed as inhibition of yeast growth after 16 hrs by broth dilution method; type: functional; conditions: ATCC 2002, 16 h; how it was run: as §2
Bacillus subtilis = assay: Antimicrobial activity against Bacillus subtilis assessed as inhibition of […] growth after 16 hrs by broth dilution method; type: functional
How it was run: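 Broth dilution in LB broth; 100 µL of 2 × 10^5 CFU/mL bacterial suspension plus 10 µL sample (stock series in 0.9% NaCl) in 90 µL broth, 37°C for 16 h. Growth read as A600; MIC is the lowest concentration completely inhibiting growth. Mean of three independent experiments run in duplicate.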

Candida albicans [10] = assay: Antimicrobial activity against antibiotic resistant Candida albicans clinical isolate 08030809 assessed as clone count at MIC after 12 hrs by colony counting assay (reference value: 54153 +/- 8769 CFU); type: functional
Candida albicans [11] = assay: Antimicrobial activity against antibiotic resistant Candida albicans clinical isolate 08030809 assessed as clone count at 5 times MIC after 6 hrs by colony counting assay (reference value: 14536 +/- 2467 CFU); type: functional
Candida albicans [12] = assay: Antimicrobial activity against antibiotic resistant Candida albicans clinical isolate 08030809 assessed as clone count at 5 times MIC after 12 hrs by colony counting assay (reference value: 54153 +/- 8769 CFU); type: functional
Candida albicans [13] = assay: Antimicrobial activity against antibiotic resistant Candida albicans clinical isolate 08030809 assessed as clone count at 5 times MIC after 24 hrs by colony counting assay (Rvb > 10^5 CFU); type: functional
Candida albicans [14] = assay: Antimicrobial activity against antibiotic resistant Candida albicans clinical isolate 08030809 assessed as clone count at 10 times MIC after 12 hrs by colony counting assay (reference value: 54153 +/- 8769 CFU); type: functional
Candida albicans [15] = assay: Antimicrobial activity against antibiotic resistant Candida albicans clinical isolate 08030809 assessed as clone count at MIC after 10 mins by colony counting assay (reference value: 102 +/- 11 CFU); type: functional
Candida albicans [16] = assay: Antimicrobial activity against antibiotic resistant Candida albicans clinical isolate 08030809 assessed as clone count at 10 times MIC after 1 min by colony counting assay (reference value: 62 +/- 7 CFU); type: functional
Candida albicans [17] = assay: Antimicrobial activity against antibiotic resistant Candida albicans clinical isolate 08030809 assessed as clone count at 10 times MIC after 10 mins by colony counting assay (reference value: 102 +/- 11 CFU); type: functional
Candida albicans [18] = assay: Antimicrobial activity against antibiotic resistant Candida albicans clinical isolate 08030809 assessed as clone count at 10 times MIC after 30 mins by colony counting assay (reference value: 156 +/- 16 CFU); type: functional
Candida albicans [19] = assay: Antimicrobial activity against antibiotic resistant Candida albicans clinical isolate 08030809 in mouse vaginitis model assessed as colony count in lavage liquid of vagina at 50 ug administered as intravaginal instillation measured on day 16; type: functional
Candida albicans [20] = assay: Antimicrobial activity against antibiotic resistant Candida albicans clinical isolate 08030809 in mouse vaginitis model assessed as decrease in colony count in lavage liquid of vagina at 20 ug administered as intravaginal instillation measured on day 6; type: functional
Candida albicans [21] = assay: Antimicrobial activity against antibiotic resistant Candida albicans clinical isolate 08030809 in mouse vaginitis model assessed as decrease in colony count in lavage liquid of vagina at 50 ug administered as intravaginal instillation measured on day 16; type: functional
Candida albicans [22] = assay: Antimicrobial activity against antibiotic resistant Candida albicans clinical isolate 08030809 in mouse vaginitis model assessed as decrease in colony count in lavage liquid of vagina administered as intravaginal instillation measured on day 1, 6, 11, 16; type: functional, organism-based
Candida albicans [23] = assay: Antimicrobial activity against antibiotic resistant Candida albicans clinical isolate 08030809 in mouse vaginitis model assessed as decrease in colony count in lavage liquid of vagina at 50 ug measured on day 1; type: functional
Candida albicans [24] = assay: Effect on cell morphology in antibiotic resistant Candida albicans clinical isolate 08030809 assessed as cell swelling at MIC to 2.5 times MIC after 30 mins by scanning electron microscopy; type: functional, organism-based
How it was run: (§3)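 Exponential-phase C. albicans 08030809 was washed in PBS and resuspended in Sabouraud medium. Cells were treated 30 min at 37°C alongside a vehicle control. They were then fixed in 2.5% glutaraldehyde (4°C, 2 h) and 1% osmium tetroxide, dehydrated through graded ethanol, freeze-dried from tert-butanol, gold-coated and imaged by SEM. Images are typical of three experiments.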

Candida albicans [25] = assay: Effect on cell morphology in antibiotic resistant Candida albicans clinical isolate 08030809 assessed as cell membrane perforation at MIC to 2.5 times MIC after 30 mins by scanning electron microscopy; type: functional, organism-based; how it was run: as §3

Substance: H-VKRWKKWRWKWKKWV-NH2
- MIC (Candida albicans [1]): 1.4 µg/mL
- MIC (Candida albicans [2]): 2.79 µg/mL
- MIC (Candida albicans [3]): 2.65 µg/mL
- MIC (Candida albicans [4]): 1.4 µg/mL
- MIC (Candida albicans [5]): 2.79 µg/mL
- Ratio [6]: 542
- MIC (Candida albicans [7]): 3.13 µg/mL
- Activity (Candida albicans [8]): 0 CFU
- MIC (Candida albicans [9]): 0.59 µg/mL
- MIC (Bacillus subtilis): 1.17 µg/mL
- Activity (Candida albicans [10]): 0 CFU
- Activity (Candida albicans [11]): 0 CFU
- Activity (Candida albicans [12]): 0 CFU
- Activity (Candida albicans [13]): 0 CFU
- Activity (Candida albicans [14]): 0 CFU
- Activity (Candida albicans [15]): 15 CFU
- Activity (Candida albicans [16]): 6 CFU
- Activity (Candida albicans [17]): 4 CFU
- Activity (Candida albicans [18]): 0 CFU
- Activity (Candida albicans [19]): 2.9 ×10³ CFU/ml
- inhibition (INH) (Candida albicans [20]): 22%
- inhibition (INH) (Candida albicans [21]): 83%
- inhibition (Candida albicans [22]): Dose-dependent effect
- inhibition (INH) (Candida albicans [23]): 28%
- Activity (Candida albicans [24]): Active
- Activity (Candida albicans [25]): Active
